Beta apoptosis: blocks beta cell apoptosis. protection from apoptosis, % (test concentration not listed). hit rate 0.8% among 300,000. INS-1E cytokine-induced death, ATP luminescence, 48 h; percent of positive-control rescue, neutral wells zero;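 active = Every replicate reaches about 75%, or at least half do and their mean reaches it too, limit read from the data; inconclusive = At least half of replicates reach the limit but their mean does not; inactive = Under half of replicates reach the limit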;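 note: higher means more ATP so stronger rescue from cytokine killing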
T cruzi inh: blocks replication of Trypanosoma cruzi; inhibition, % (no concentration beside the values); hit rate 1.4% among 300,000; T. cruzi beta-gal in NIH3T3, luminescence, 90 h; AID 1885;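 active = mean inhibition across valid replicates above about 55%, limit read from the data; inconclusive = mean below that limit but half or more replicates reach it; inactive = mean below it, under half of replicates reach it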;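 note: signal also drops with host cell toxicity which is not excluded here; higher percent means less beta-gal luminescence so fewer parasites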
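Test system: β-gal T. cruzi (Tulahuen C4) inside NIH/3T3 cells / Quantity: 5,000 cells/well / Measured by: luminescence from GalScreen with 0.05% NP40, read after 60 min / Medium: DMEM plus 2% FBS / Measure: parasite load inhibition, % / Reagent: Tulahuen C4 trypomastigotes, 5000/well / Schedule: co-culture of at least 90 h after 3 h attachment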
Mdm2 MdmX PPI: human Mdm2/MdmX binding inhibition; O15151+Q00987; SaOS-2 split-luciferase Mdm2/MdmX complementation, luminescence; inhibition, % at 8 µM; hit rate 3% among 330,000; AID 485346;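 active = inhibition of at least 50% at 8 µM in the primary screen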
SKKanGAS inh: inhibitors of SKKanGAS S. pyogenes growth in kanamycin (SK-promoter or general growth effect). BacTiter-Glo, 6 h. inhibition, % at 7.5 µM. hit rate 1.3% among 300,000. AID 1662;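 active = mean replicate score, as percent of positive control median, at least 50; inconclusive = mean below 50 but one replicate at or above 50; inactive = mean and every replicate below 50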;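 note: strain carries kanamycin resistance gene driven by streptokinase promoter and grows in 40 µg/ml kanamycin; loss of luminescence reflects streptokinase promoter inhibition or plain growth inhibition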
L major viab: inhibitors of Leishmania major promastigote growth; Leishmania major promastigotes, resazurin fluorescence viability; inhibition, % at 10 µM; hit rate 9% among 200,000; AID 1063; in the data active = inhibition above about 50%;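 note: promastigotes grown with compound for 44 hours at 28 °C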
CSC inhib: cancer stem cell inhibition | cancer stem cell-like cells viability, luminescence | inhibition, % at 7.5 µM | hit rate 1.1% among 300,000 | AID 2717; in the data active = inhibition above about 75%; inconclusive = no clear call, values can overlap the other calls; tested in HMLE shEcad cells
Mdm2 MdmX conf: confirmation of human Mdm2/MdmX interaction inhibitors; inhibition, % at 8 µM; AID 489028; shares compounds with Mdm2 MdmX PPI; Mdm2-MdmX binding, luminescent assay; hit rate 55% among 10,000; in the data active = inhibition above about 40%
Full FLuc ctr: inhibits full-length luciferase, flagging false Mdm2/MdmX hits. shares compounds with Mdm2 MdmX PPI. SaOS-2 full-length luciferase counterscreen, luminescence. inhibition, % at 8 µM. hit rate 77% among 6,200. AID 504607;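 active = mean inhibition at 8 µM reaching about 37%, which flags the compound as non-specific, limit read from the data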;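 note: p53-null SaOS-2 cells with luciferase driven by a doxycycline-inducible promoter; compound on cells about two nights before reading with doxycycline added after day one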
Numbers stand for hits; – = inactive; ? = inconclusive; · = not tested or not shown. Most compounds without a hit are left out; they make up all but 9.4% or so of the library.

SMILES	Beta apoptosis	T cruzi inh	Mdm2 MdmX PPI	SKKanGAS inh	L major viab	CSC inhib	Mdm2 MdmX conf	Full FLuc ctr
CCN(CC(=O)Nc1c(F)cccc1F)C(=O)CCc1ccc(OC)cc1	–	–	–	–	–	–	·	·
CCOC(=O)CNC(=O)c1sc(NC(=O)/C=C/c2ccccc2)nc1C	–	–	69	–	·	–	–	·
Cc1onc(-c2ccccc2Cl)c1C(=O)N1CC(C)CC(C)C1 (centres undefined)	–	–	–	–	·	–	·	·
CCN(CC(=O)NCc1ccc(F)cc1)C(=O)C(C)Oc1cccc(Cl)c1 (centres undefined)	–	·	–	·	·	–	·	·
Cn1nc(C(F)(F)F)c(C#N)c1N1CCN(c2ccc(F)cc2)CC1	–	–	56	–	–	–	–	·
Cc1cccc(C(=O)N[C@H](C(=O)Nc2nc3ccccc3[nH]2)C(C)C)c1	–	–	73.5	–	–	–	68.2	99.6
CC(c1ccccc1)N1C(=O)/C(=C/c2ccncc2)SC1=S (centres undefined)	·	–	67	–	·	85	–	·
CSc1nnc(C)c(/C=C/NOCc2ccc(Cl)cc2)n1	–	–	–	–	–	–	·	·
C[C@@H](c1ccccc1)N1C[C@H]2CCCN2c2cc(Br)ccc2S1(=O)=O	·	·	53.8	·	·	·	42.5	41.4
CCOc1cc(CNCCCN2CCOCC2)ccc1OCC(=O)Nc1cccc2ccccc12	–	–	78	–	100	–	54	54
Cc1cc(OC(C)C(=O)NCc2ccncc2)c2c(C)c(C)c(=O)oc2c1 (centres undefined)	–	–	–	–	·	–	·	·
Oc1ccccc1Nc1nc(NCc2ccccc2)c2ccccc2n1	–	–	83	–	100	103	–	·
CCCCCCCNC(=O)C1(CC2CC(c3ccc(Cl)cc3)=NO2)CCNCC1 (centres undefined)	·	–	100	–	·	–	69	–
Cc1ccccc1N(C(=O)c1csnn1)C(C(=O)NC1CCCC1)c1ccncc1 (centres undefined)	–	–	–	–	·	–	·	·
C/C(=N\NC(=O)c1c(Br)cnn1C)c1ccc(NC(=O)c2ccc(F)cc2)cc1	–	–	67	–	–	–	–	·
CCN(C[C@H]1N[C@@](CC)(C(=O)OC)[C@H]2C(=O)N(Cc3ccccc3)C(=O)[C@@H]12)C(=O)c1ccc(C(C)(C)C)cc1	·	·	75	·	·	·	68	55
CCOc1ncccc1C(=O)OCC(=O)N(CC(C)C)c1c(N)n(Cc2ccccc2)c(=O)[nH]c1=O	–	–	–	–	·	–	·	·
Cc1ccc(CN2CCC(NC(=O)c3ccccc3)CC2)cc1	–	–	–	–	·	–	·	·
O=C(O)c1cc(-c2ccc(-c3ccc(F)cc3)o2)nc2ccccc12	–	–	–	–	·	–	·	·
COc1cccc2sc(N3CCN(c4nc5ccccc5s4)CC3)nc12	–	–	62	–	–	–	61	81
C=CCN1C(=O)c2ccc(C(=O)N3CCN(S(=O)(=O)c4cc(C)ccc4C)CC3)cc2C1=O	·	–	–	–	·	–	·	·
O=C(NCCCn1ccnc1)C(=O)Nc1ccccc1	–	–	–	–	–	–	·	·
O=C(CCS(=O)(=O)c1ccc(F)cc1)Nc1nnc(-c2cccs2)o1	·	–	–	–	·	–	·	·
Nc1c(C(=O)NC2CCCC2)c2nc3ccccc3nc2n1/N=C/c1cccnc1	–	–	51	–	·	–	–	·
O=C(Nc1ccccc1N1CCOCC1)c1cc(-c2ccncc2)nc2ccccc12	–	–	55	–	–	–	–	82
SMILES	Beta apoptosis	T cruzi inh	Mdm2 MdmX PPI	SKKanGAS inh	L major viab	CSC inhib	Mdm2 MdmX conf	Full FLuc ctr
CC(C)Cn1c(N)c(C(=O)CSc2nnc(C3CC3)n2C2CC2)c(=O)n(C)c1=O	·	·	–	·	·	·	·	·
O=C(COc1ccccc1)Nc1cccc(-c2nnc(-c3ccccc3)o2)c1	–	–	–	–	·	·	·	·
CCc1nc(N=C(N)N)nc2ccccc12	–	?	59	–	–	–	–	·
COc1ccc(NC(=O)C2=CC(c3cccs3)=NS(=O)(=O)N2C)cc1	–	–	55	–	·	·	–	·
O=C(N/N=C/c1ccnc2ccccc12)c1ccccc1O	–	–	–	–	·	–	·	·
CC(=O)Oc1c(C)cc(Cl)cc1C(=O)Nc1ccc([N+](=O)[O-])cc1Cl	106	–	99	·	–	120	81	–
COCCCNC(=S)N1CCC(NC(=O)Nc2ccc(C)cc2)CC1	–	–	–	–	–	–	·	·
COc1cc2c(ccc3cc(OC)c(OC)c(O)c32)cc1O	–	–	73.6	–	·	–	–	–
COCCN(CC(=O)Nc1cccc(C)c1C)C(=O)CN1C(=O)NC2(CCCCC2)C1=O	–	·	–	·	·	–	·	·
COc1ccc(C(=O)N/N=C(\Cc2ncc[nH]2)c2ccccc2)cc1	–	66	54	–	–	–	42	–
CN(C)S(=O)(=O)N1CCN(CC(O)COc2ccc3cc(Br)ccc3c2)CC1 (centres undefined)	–	–	–	–	–	–	·	·
Cc1ccc(O)c(Nc2c3ccccc3nc3ccccc23)c1	–	–	–	–	·	–	·	·
COc1ccc(C2CC(c3cccc(Cl)c3)=NN2c2ccc(S(N)(=O)=O)cc2)cc1 (centres undefined)	·	·	68	·	·	·	–	·
COc1ccc2c(c1)O[C@H](c1ccc3c(c1)OCO3)[C@@H](OC(=O)N[C@H](C)C1CCCCC1)C2=O	–	–	59.4	–	–	–	–	·
COc1cccc(C(=O)NC2CCNCC2)c1	–	–	–	–	·	–	·	·
COc1ccc(NC(=O)Cn2nnc(C(=O)NCc3ccc(C)cc3)c2N)cc1Cl	·	–	53	–	·	–	–	·
COc1ccc(C2CC(c3ccc(Cl)cc3)=NN2c2ccc(S(N)(=O)=O)cc2)cc1 (centres undefined)	·	·	87	·	·	·	–	·
O=C(CSc1nc(-c2ccco2)cc(C(F)(F)F)n1)Nc1ccc2c(c1)CCC2	–	–	52	–	–	–	61	45
CCn1cc(Cl)c(C(=O)N2N=C(c3ccc4ccccc4c3)CC2c2ccccc2O)n1 (centres undefined)	–	56	69	50	73	–	40	57

From PubChem BioAssay
